Active and inactive are the calls of the source. No cut-off for these calls is given here.
Assays:
[1] = Half life in Balb nu/nu mouse at 10 mg/kg, iv; format: ADME, organism-based; set-up: dose 10 mg/kg, route intravenous; conditions: in vivo
Summary of the method: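 Overnight-fasted male Nu/Nu mice, single intravenous dose in 10% Tween 80 in 5% dextrose, three mice. Saphenous vein blood taken at predose, 0.083, 0.5, 1, 6 and 24 h. Plasma obtained by centrifugation at 10,000g, 3 min, 4 °C, stored at -80 °C, then analysed by LC/MS/MS.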

[2] = target: Dual specificity protein kinase CLK1 (Homo sapiens) (UniProt P49759); experiment: Inhibition of human CLK1 at 0.1 uM
Dual specificity protein kinase CLK1 (Homo sapiens), sequence (P49759 whole entry, looked up): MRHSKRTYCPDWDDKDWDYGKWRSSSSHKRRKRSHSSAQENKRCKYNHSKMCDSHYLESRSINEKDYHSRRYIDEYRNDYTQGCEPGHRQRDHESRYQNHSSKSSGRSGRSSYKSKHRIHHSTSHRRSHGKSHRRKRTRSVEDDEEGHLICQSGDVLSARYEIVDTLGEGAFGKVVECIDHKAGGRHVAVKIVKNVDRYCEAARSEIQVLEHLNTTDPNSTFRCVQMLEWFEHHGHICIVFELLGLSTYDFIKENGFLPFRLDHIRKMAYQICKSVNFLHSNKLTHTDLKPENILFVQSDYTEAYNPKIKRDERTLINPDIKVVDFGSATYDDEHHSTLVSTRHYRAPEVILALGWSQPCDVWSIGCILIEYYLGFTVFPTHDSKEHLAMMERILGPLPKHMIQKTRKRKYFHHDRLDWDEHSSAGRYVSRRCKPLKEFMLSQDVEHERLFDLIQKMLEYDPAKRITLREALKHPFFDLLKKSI
Summary of the method: (§1)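 KINOMEscan active-site-directed competition binding panel of 442 human kinases, compound tested at 0.1 µM. Primary screen results expressed as % Ctrl, where lower values mean stronger binding.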

[3] = target: Dual specificity tyrosine-phosphorylation-regulated kinase 1B (Homo sapiens) (UniProt Q9Y463); experiment: Inhibition of human DYRK1B at 0.1 uM; summary of the method: as §1
Dual specificity tyrosine-phosphorylation-regulated kinase 1B (Homo sapiens), sequence (Q9Y463 whole entry, looked up): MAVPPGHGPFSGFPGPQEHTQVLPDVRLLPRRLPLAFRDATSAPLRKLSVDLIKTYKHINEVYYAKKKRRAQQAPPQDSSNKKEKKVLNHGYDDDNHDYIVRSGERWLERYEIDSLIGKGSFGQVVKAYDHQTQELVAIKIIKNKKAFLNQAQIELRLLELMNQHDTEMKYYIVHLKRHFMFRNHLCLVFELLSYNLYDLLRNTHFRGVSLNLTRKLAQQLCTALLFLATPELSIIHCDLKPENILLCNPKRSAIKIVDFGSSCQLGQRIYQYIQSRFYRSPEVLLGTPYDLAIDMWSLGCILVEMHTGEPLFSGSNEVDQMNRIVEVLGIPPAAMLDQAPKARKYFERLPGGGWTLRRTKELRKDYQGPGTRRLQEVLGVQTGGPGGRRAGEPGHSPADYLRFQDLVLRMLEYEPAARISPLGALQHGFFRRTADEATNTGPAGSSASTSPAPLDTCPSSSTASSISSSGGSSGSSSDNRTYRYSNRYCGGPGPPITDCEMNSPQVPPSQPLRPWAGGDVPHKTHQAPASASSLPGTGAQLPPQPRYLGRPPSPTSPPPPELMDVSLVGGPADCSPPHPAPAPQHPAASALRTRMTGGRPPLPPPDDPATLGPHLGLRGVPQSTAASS

[4] = target: T1, Serine/threonine-protein kinase TAO1 (Homo sapiens) (UniProt Q7L7X3); experiment: Inhibition of human TAOK1 at 0.1 uM; summary of the method: as §1
T1 sequence (whole entry): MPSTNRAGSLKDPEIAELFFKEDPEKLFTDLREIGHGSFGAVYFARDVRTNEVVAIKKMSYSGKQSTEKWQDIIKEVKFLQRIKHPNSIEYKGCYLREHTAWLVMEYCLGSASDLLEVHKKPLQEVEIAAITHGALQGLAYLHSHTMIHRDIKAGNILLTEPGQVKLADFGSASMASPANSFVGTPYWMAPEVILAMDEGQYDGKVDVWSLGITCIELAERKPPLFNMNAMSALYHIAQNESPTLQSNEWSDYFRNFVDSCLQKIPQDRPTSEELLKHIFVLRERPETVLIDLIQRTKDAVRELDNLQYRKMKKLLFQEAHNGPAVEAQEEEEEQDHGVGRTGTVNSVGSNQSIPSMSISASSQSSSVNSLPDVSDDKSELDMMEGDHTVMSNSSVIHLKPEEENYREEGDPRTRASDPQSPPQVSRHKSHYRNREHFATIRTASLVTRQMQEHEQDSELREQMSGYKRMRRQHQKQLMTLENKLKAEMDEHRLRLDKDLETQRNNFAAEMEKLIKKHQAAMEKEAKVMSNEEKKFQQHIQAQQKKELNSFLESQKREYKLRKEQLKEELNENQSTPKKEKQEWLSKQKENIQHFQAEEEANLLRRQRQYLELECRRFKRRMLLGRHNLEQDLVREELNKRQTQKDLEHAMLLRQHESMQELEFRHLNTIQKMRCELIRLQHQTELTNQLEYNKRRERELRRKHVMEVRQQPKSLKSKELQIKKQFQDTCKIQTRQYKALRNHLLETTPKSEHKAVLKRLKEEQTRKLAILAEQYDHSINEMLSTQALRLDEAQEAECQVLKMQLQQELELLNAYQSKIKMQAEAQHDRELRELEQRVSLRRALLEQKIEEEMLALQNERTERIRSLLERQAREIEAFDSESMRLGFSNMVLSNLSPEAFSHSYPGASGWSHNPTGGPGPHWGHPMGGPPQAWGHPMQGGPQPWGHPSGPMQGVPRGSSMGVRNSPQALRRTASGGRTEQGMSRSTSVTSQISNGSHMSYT

SET-2 [5] = experiment: Inhibition of STAT3 phosphorylation in human SET2 cells xenografted in SCID mouse assessed as tumor growth inhibition at 50 mg/kg, po as single dose measured up to 12 hrs post treatment; format: functional, organism-based; set-up: dose 50 mg/kg
Summary of the method: (§2)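 SET-2 s.c. xenografts in irradiated female SCID mice were given one oral dose. Tumours were collected at several post-treatment times, 3 animals per time. Tumour lysates were western blotted for P-STAT5 and P-STAT3, with GAPDH as loading control.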

SET-2 [6] = experiment: Inhibition of STAT5 phosphorylation in human SET2 cells xenografted in SCID mouse assessed as tumor growth inhibition at 30 mg/kg, po as single dose measured at 1 to 3 hrs post treatment; format: functional, organism-based; set-up: dose 30 mg/kg; summary of the method: as §2
Mus musculus = experiment: Toxicity in human SET2 cells xenografted SCID mouse assessed as reversible body weight loss at 30 mg/kg, po bid for 10 consecutive days measured after 10 days; conditions: in vivo, 240 h

NC(=O)c1cc(-c2ccnc(N)n2)[nH]c1-c1cc(C(F)(F)F)ccc1Cl
half-life [1]: 66 min | inhibition [2]: 1% | inhibition [3]: 1% | inhibition [4]: 1% | inhibition (SET-2 [5]): Active | inhibition (SET-2 [6]): Active | Activity (Mus musculus): 6%
